Some results are limits rather than exact numbers.

For data set [1], the system named is HT-29. Briefly: Selectivity ratio, IC50 for human HT-29 cells under normoxic condition to IC50 for human HT29 cells under hypoxic condition. It counts as functional.
The nature of data set [2]: Half life in PBS buffer at 10 uM at pH 6.5 by HPLC method. It counts as physicochemical.
Data set [3] is filed under the species Mus musculus. The data set can be described thus: Drug degradation in mouse plasma assessed as compound half life at 10 uM by HPLC method.
Data set [4] relates to HT-29. Briefly: Cytotoxicity against human HT-29 cells assessed as growth reduction under normoxic condition after 72 hrs by MTT assay. The data set is classed as functional, cell-based. Particulars: HT-29, 72 h. The method, boiled down: (§1)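 H460 lung and HT29 colon carcinoma cells exposed to a range of compound concentrations for 72 h, either in air (normoxic) or under hypoxia (94% N2, 5% CO2, 1% O2). Viability/proliferation read by MTT; IC50 for proliferation inhibition.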
(Tetrazolium dyes change colour on reduction, which living cells bring about.)

Data set [5] can be described thus: Half life in PBS buffer at 10 uM at pH 7.4 by HPLC method. It counts as physicochemical.
The nature of data set [6]: Prodrug conversion in Pd/C assessed as PTX formation at 1 mg after 2 hrs in presence of H2 by LC/MS method. The method, boiled down: (§2)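 Chemical reduction over Pd/C under H2 in THF at 37 °C. Products were analysed to follow release of the parent drug.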
Data set [7] deals with NCI-H460. Briefly: Cytotoxicity against human NCI-H460 cells assessed as growth reduction under hypoxic condition after 72 hrs by MTT assay. The data set is classed as functional, cell-based. Particulars: NCI-H460, 72 h. The method, boiled down: as §1
Data set [8] can be described thus: Drug degradation in human plasma assessed as compound half life at 10 uM by HPLC method. It counts as ADME, cell-free. The essentials:
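Incubated in human plasma in vitro; remaining prodrug followed by HPLC over time and half-life derived.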

For data set [9], the system named is HT-29. The data set can be described thus: Cytotoxicity against human HT-29 cells assessed as growth reduction under hypoxic condition after 72 hrs by MTT assay. Particulars: HT-29, 72 h. The data set is classed as functional, cell-based. The essentials:
as §1

The nature of data set [10]: Selectivity ratio, IC50 for human H460 cells under normoxic condition to IC50 for human H460 cells under hypoxic condition. It counts as functional.
A short description of data set [11]: Half life in ABS buffer at 10 uM at pH 5.0 by HPLC method. The data set is classed as physicochemical.
The subject of data set [12] is NCI-H460. Briefly: Cytotoxicity against human NCI-H460 cells assessed as growth reduction under normoxic condition after 72 hrs by MTT assay. It counts as functional, cell-based. Particulars: NCI-H460, 72 h. The essentials: as §1
A short description of data set [13]: Prodrug conversion assessed as Escherichia coli nitroreductase mediated SN38 reduction by measuring half life at 10 uM in presence of NADPH by HPLC method. The data set is classed as ADME. Particulars: isolated protein. The method, boiled down: (§3)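 Prodrugs at 10 μM (1% DMSO) in PBS pH 7.4 incubated at 37 °C with E. coli nitroreductase (50 μg/mL) and NADPH (1 μmol/mL) for up to 1 h. Prodrug loss and active drug release tracked by HPLC.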

The nature of data set [14]: Prodrug conversion in Pd/C assessed as 2-aminoimidazole intermediate of 3C-PTX formation at 1 mg after 2 hrs in presence of H2 by LC/MS method. The essentials:
as §2

Data set [15] in a line: Prodrug conversion in Pd/C assessed as 2-aminoimidazole intermediate of 3C-SN38 formation at 1 mg after 2 hrs in presence of H2 by LC/MS method. The method, boiled down:
as §2

A short description of data set [16]: Prodrug conversion in Pd/C assessed as SN38 formation at 1 mg after 2 hrs in presence of H2 by LC/MS method. The essentials:
as §2

Data set [17] can be described thus: Drug level in Pd/C treated with 3C-PTX at 1 mg in presence of H2 after 2 hrs by LC/MS method. The method, boiled down: as §2
Data set [18] in a line: Drug level in Pd/C treated with 2C-PTX at 1 mg in presence of H2 after 2 hrs by LC/MS method. The method, boiled down: as §2
The nature of data set [19]: Drug level in Pd/C using 1 mg 3C-SN38 assessed as compound formation in presence of H2 after 2 hrs by LC/MS method. The method, boiled down:
as §2

Data set [20] can be described thus: Prodrug conversion in Pd/C assessed as 2-aminoimidazole intermediate of 2C-PTX formation at 1 mg after 2 hrs in presence of H2 by LC/MS method. The method, boiled down: as §2
The nature of data set [21]: Prodrug conversion assessed as Escherichia coli nitroreductase mediated 2-aminoimidazole intermediate of 2C-PTX formation at 10 uM after 1 hr in presence of NADPH by HPLC method. The data set is classed as ADME. Particulars: isolated protein. The essentials:
as §3

As usually defined, the half-life is the time needed for the level to fall by half in the phase considered. One may read the IC50 as the concentration that gives 50% inhibition. For the compound `CC(=O)O[C@H]1C(=O)[C@@]2(C)[C@H]([C@H](OC(=O)c3ccccc3)[C@]3(O)C[C@H](OC(=O)[C@H](OC(=O)OCCCn4ccnc4[N+](=O)[O-])[C@@H](NC(=O)c4ccccc4)c4ccccc4)C(C)=C1C3(C)C)[C@]1(OC(C)=O)CO[C@@H]1C[C@@H]2O`, the “Ratio IC50” value in [1] turned out to be 1.82; in data set [10], 1.17. For the same compound, the half-life at 10 µM in data set [2] is 24 h; in data set [3], 0.917 h; in data set [5], 36 h; in [8], 6 h; in data set [11] it was more than 48 h. The IC50 in data set [4] came to 290 nM; in [7] it was 18 nM; in data set [9] it was 159 nM; in data set [12], 21 nM. Besides, the Drug metabolism entry in [6] and in [14] was “Metabolite detected” each time. In addition, in data set [13], the t1/2 entry is listed as “<= 10 min”.
`CCc1c2c(nc3ccc(O)cc13)-c1cc3c(c(=O)n1C2)COC(=O)[C@@]3(CC)OC(=O)OCCCn1ccnc1[N+](=O)[O-]`: the “Ratio IC50” value is given as more than 1.67 in [1] and 2.03 in data set [10]. The half-life at 10 µM is more than 48 h in data set [2]; 0.617 h in data set [3]; more than 48 h in data set [5]; 2 h in data set [8]; 40 h in data set [11]. Also, the Drug metabolism entry in data set [15] and in data set [16] was “Metabolite detected” throughout. Besides, the concentration for half-maximal inhibition (IC50) was more than 10000 nM in data set [4], 99 nM in data set [7], 6020 nM in [9] and 201 nM in data set [12]. Besides, the t1/2 entry in data set [13] was “<= 10 min”.
As to `CC(=O)O[C@H]1C(=O)[C@@]2(C)[C@H]([C@H](OC(=O)c3ccccc3)[C@]3(O)C[C@H](OC(=O)[C@H](O)[C@@H](NC(=O)c4ccccc4)c4ccccc4)C(C)=C1C3(C)C)[C@]1(OC(C)=O)CO[C@@H]1C[C@@H]2O` [PACLITAXEL], the IC50 in data set [4] stood at 14 nM; in [9] it was 15 nM. Besides, the Drug metabolism entry in [17] and in [18] was “Metabolite detected” each time.
For the compound `CCc1c2c(nc3ccc(O)cc13)-c1cc3c(c(=O)n1C2)COC(=O)[C@@]3(CC)OC(=O)OCCn1ccnc1[N+](=O)[O-]`, the “Ratio IC50” value was more than 1.05 in data set [1] and 1.44 in data set [10]. Besides, the half-life at 10 µM in [2] was 41 h; in data set [3] it was 0.783 h; in [5], more than 48 h; in data set [8], 6 h; in data set [11], more than 48 h. In addition, the IC50 is more than 10000 nM in data set [4], 63 nM in data set [7], 9560 nM in [9] and 91 nM in data set [12]. Also, in [13], the t1/2 stood at 0.5 h.
As to `CCc1c2c(nc3ccc(O)cc13)-c1cc3c(c(=O)n1C2)COC(=O)[C@]3(O)CC` [7-ETHYL-10-HYDROXYCAMPTOTHECIN], the “Ratio IC50” value in [1] came to 0.82; in [10] it was 1.06. For the same compound, the Drug metabolism result in [19] was “Metabolite detected”. Moreover, the concentration for half-maximal inhibition (IC50) in data set [4] came to 96 nM; in data set [7] it was 47 nM; in [9], 119 nM.
For the compound `CC(=O)O[C@H]1C(=O)[C@@]2(C)[C@H]([C@H](OC(=O)c3ccccc3)[C@]3(O)C[C@H](OC(=O)[C@H](OC(=O)OCCn4ccnc4[N+](=O)[O-])[C@@H](NC(=O)c4ccccc4)c4ccccc4)C(C)=C1C3(C)C)[C@]1(OC(C)=O)CO[C@@H]1C[C@@H]2O`, the “Ratio IC50” value is 3.11 in [1] and 1.5 in data set [10]. Moreover, the half-life at 10 µM was 24 h in data set [2]; 0.333 h in data set [3]; 28 h in data set [5]; 2 h in [8]; 48 h in data set [11]. The Drug metabolism result is given as “Metabolite detected” in data set [20], “Metabolite_Notdetected” in data set [21] and “Metabolite detected” in data set [6]. The 50% inhibitory concentration (IC50) in [4] was determined as 140 nM; in [7], 6 nM; in data set [9], 45 nM; in [12], 9 nM. In addition, in data set [13], the t1/2 result is “<= 10 min”.

(Values after ChEMBL document CHEMBL4052793, “Synthesis and Biological Evaluation of Paclitaxel and Camptothecin Prodrugs on the Basis of 2-Nitroimidazole” (ACS Med Chem Lett, 2017).)
